Assay results published in ChEMBL document CHEMBL1152947, “9,11-Secosterols with antiproliferative activity from the gorgonian Eunicella cavolini” (Bioorg Med Chem, 2009).

Key:
MCF7 [1] = test: Growth inhibition of human MCF7 cells at 10 uM after 4 days by MTT assay in presence of 5% heat-inactivated fetal bovine serum treated with dextran-coated charcoal and 17-beta-estradiol relative to ICI-182780; type: functional; details: MCF7, 96 h, read-out: GI
Method in brief: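 MCF-7 cells in MEM with 5% dextran-coated-charcoal-treated heat-inactivated FBS plus 1 nM 17β-estradiol were exposed for four days to test compound (10 µM), ICI 182,780 (1 µM) or vehicle. MTT absorbance was read at 550 nm. Effect was calculated as (OD vehicle − OD test) × 100 / (OD vehicle − OD ICI 182,780). Values are mean ± SEM of at least three assays.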

MCF7 [2] = test: Growth inhibition of human MCF7 cells after 4 days by MTT assay in presence of 5% heat-inactivated fetal bovine serum treated with dextran-coated charcoal and 17-beta-estradiol; type: functional, cell-based; details: MCF7, 96 h
MCF7 [3] = test: Growth inhibition of human MCF7 cells at 10 uM after 4 days by MTT assay in presence of 10% fetal bovine serum relative to control; type: functional; details: MCF7, 96 h, read-out: GI
Method in brief: (§1)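 LNCaP or MCF-7 cells in MEM with 10% FBS were given test compound at 10 µM or 0.1% DMSO vehicle; MCF-7 exposure was four days. MTT read-out at 550 nm. Inhibition was calculated as (OD vehicle − OD test) × 100 / OD vehicle. Values are mean ± SEM, n = 4, ANOVA versus vehicle.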

MCF7 [4] = test: Growth inhibition of human MCF7 cells after 4 days by MTT assay in presence of 10% fetal bovine serum; type: functional, cell-based; details: MCF7, 96 h
LNCaP [5] = test: Growth inhibition of human LNCAP cells at 10 uM after 4 days by MTT assay in presence of 10% fetal bovine serum relative to control; type: functional; details: 96 h, read-out: GI; method in brief: as §1
LNCaP [6] = test: Growth inhibition of human LNCAP cells after 4 days by MTT assay in presence of 10% fetal bovine serum; type: functional, cell-based; details: 96 h
Method in brief: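 LNCaP cells were cultured in MEM with 10% FBS in 96-well plates against 0.1% DMSO vehicle. Viable cells were estimated by MTT conversion to formazan, read as absorbance at 550 nm. IC50 was derived from growth inhibition relative to vehicle. Values are mean ± SEM.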

K562 = test: Cytotoxicity against human K562 cells; type: functional, cell-based
HeLa = test: Cytotoxicity against human HeLa cells; type: functional, cell-based
LNCaP [7] = test: Growth inhibition of human LNCAP cells at 1 uM after 4 days by MTT assay; type: functional; details: 96 h, read-out: GI
LNCaP [8] = test: Cytotoxicity against human LNCAP cells after 4 days by MTT assay; type: functional, cell-based; details: 96 h
Method in brief: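 LNCaP cells grown in minimal essential medium with 10% FBS, exposed to secosterols for four days in 96-well plates, with 0.1% DMSO as vehicle. Viable cells were estimated from MTT conversion to formazan, read at 550 nm. Absorbance was expressed relative to vehicle (100%), and IC50 was taken from growth inhibition, mean ± SEM of ≥3 independent assays.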

MCF7 [9] = test: Cytotoxicity against human MCF7 cells after 4 days by MTT assay; type: functional, cell-based; details: MCF7, 96 h
Method in brief: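 MCF-7 cells in minimal essential medium, with either 10% FBS or 5% dextran-charcoal-treated FBS plus 1 nM 17β-estradiol, were exposed to secosterols for four days. Vehicle was 0.1% DMSO. Read-out was MTT formazan absorbance at 550 nm, expressed as % of vehicle. IC50 was derived from growth inhibition, mean ± SEM of ≥3 independent assays.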

MCF7 [10] = test: Growth inhibition of human MCF7 cells at 1 uM after 4 days by MTT assay; type: functional; details: MCF7, 96 h, read-out: GI

IC50 (MCF7 [2]) [µM] | IC50 (MCF7 [4]) [µM] | IC50 (LNCaP [6]) [µM] | Structure (SMILES) | inhibition of growth at 10 µM (MCF7 [1]) [%] | inhibition of growth at 10 µM (MCF7 [3]) [%] | inhibition of growth at 10 µM (LNCaP [5]) [%] | IC50 (K562) [µM] | IC50 (HeLa) [µM] | inhibition of growth at 1 µM (LNCaP [7]) [%] | IC50 (LNCaP [8]) [µM] | IC50 (MCF7 [9]) [µM] | inhibition of growth at 1 µM (MCF7 [10]) [%]
5.4 | 7 | 5.4 | CCC(C)/C=C/[C@@H](C)[C@H]1CC[C@@H](C2=C[C@H](O)[C@H]3C[C@@H](O)CC[C@]3(C)C2=O)[C@]1(C)CCOC(C)=O (some centres not stated) | 90 | 49 | 83 | – | – | – | – | – | –
6 | – | 6.7 | CC(=O)OCC[C@]1(C)[C@@H]([C@H](C)/C=C\C(C)C(C)C)CC[C@H]1C1=C[C@H](O)[C@H]2C[C@@H](O)CC[C@]2(C)C1=O (some centres not stated) | 62 | 27 | 45 | – | – | – | – | – | –
7.4 | 7.6 | 7 | CC(=O)OCC[C@]1(C)[C@@H]([C@H](C)/C=C/C(C)C)CC[C@H]1C1=C[C@H](O)[C@H]2C[C@@H](O)CC[C@]2(C)C1=O | 86 | 34 | 76 | 6.5 | 7 | – | – | – | –
3.8 | – | – | C=C(CC[C@@H](C)[C@H]1CC[C@@H](C2=C[C@H](O)[C@H]3C[C@@H](O)CC[C@]3(C)C2=O)[C@]1(C)CCOC(C)=O)C(C)C | 50 | ≤ 10 | ≤ 10 | – | – | – | – | – | –
– | – | – | C[C@]12CC[C@@H]3c4ccc(O)cc4C[C@@H](CCCCCCCCC[S+]([O-])CCCC(F)(F)C(F)(F)F)[C@H]3[C@@H]1CC[C@@H]2O (some centres not stated) [FULVESTRANT] | – | – | – | – | – | 100 | 0.018 | 0.018 | 100
